Screening results as filed in PubChem.
An excerpt weighted towards active compounds, which were near 5.4% of everything screened.
Mdm2 MdmX PPI: human Mdm2/MdmX binding inhibition. O15151+Q00987. AID 485346. SaOS-2 split-luciferase Mdm2/MdmX complementation, luminescence. 330,000 tested, 3% active. inhibition, % at 8 µM;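 active = inhibition of at least 50% at 8 µM in the primary screen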
Target sequence (O15151 whole entry, looked up): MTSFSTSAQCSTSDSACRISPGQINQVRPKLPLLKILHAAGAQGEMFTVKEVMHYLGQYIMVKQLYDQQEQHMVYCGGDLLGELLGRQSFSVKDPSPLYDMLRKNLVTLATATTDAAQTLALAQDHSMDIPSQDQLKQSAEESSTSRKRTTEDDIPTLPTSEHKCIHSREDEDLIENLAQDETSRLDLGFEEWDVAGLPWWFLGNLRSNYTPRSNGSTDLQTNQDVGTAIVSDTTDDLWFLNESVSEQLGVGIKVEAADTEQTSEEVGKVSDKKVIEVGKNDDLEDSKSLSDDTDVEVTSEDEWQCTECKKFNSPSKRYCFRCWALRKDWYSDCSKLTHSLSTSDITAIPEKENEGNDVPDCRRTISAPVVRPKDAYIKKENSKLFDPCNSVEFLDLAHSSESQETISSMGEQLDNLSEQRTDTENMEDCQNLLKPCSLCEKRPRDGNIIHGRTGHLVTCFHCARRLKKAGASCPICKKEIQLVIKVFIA
Target sequence (Q00987 whole entry, looked up): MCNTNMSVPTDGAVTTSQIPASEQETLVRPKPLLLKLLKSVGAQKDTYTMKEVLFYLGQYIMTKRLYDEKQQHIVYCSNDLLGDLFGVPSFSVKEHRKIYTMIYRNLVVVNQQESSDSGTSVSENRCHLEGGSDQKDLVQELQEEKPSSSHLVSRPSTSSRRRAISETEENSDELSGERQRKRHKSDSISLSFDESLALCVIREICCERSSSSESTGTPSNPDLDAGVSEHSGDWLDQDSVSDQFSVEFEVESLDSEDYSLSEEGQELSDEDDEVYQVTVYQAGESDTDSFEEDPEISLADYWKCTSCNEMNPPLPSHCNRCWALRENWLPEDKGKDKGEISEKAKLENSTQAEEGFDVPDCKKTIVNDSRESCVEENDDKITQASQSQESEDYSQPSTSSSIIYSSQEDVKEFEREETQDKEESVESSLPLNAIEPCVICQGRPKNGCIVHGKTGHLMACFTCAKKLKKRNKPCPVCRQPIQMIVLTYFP
CSC inhib: blocks cancer stem cells. cancer stem cell-like cells viability, luminescence. inhibition, % at 7.5 µM. 300,000 tested, 1.1% active. AID 2717; in the data active = inhibition above about 75%; tested in HMLE shEcad cells
T cruzi repl: T. cruzi replication inhibition. T. cruzi beta-gal in NIH3T3, luminescence, 90 h. inhibition, % (test concentration not listed). 300,000 tested, 1.4% active. AID 1885;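 active = mean inhibition across valid replicates above about 55%, limit read from the data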;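 also: signal also drops with host cell toxicity which is not excluded here; 0% = plate median of DMSO wells and 100% = zero luminescence signal; higher percent means less beta-gal luminescence so fewer parasites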
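Read-out: Parasite load inhibition, % | Test system: Mouse NIH/3T3 fibroblasts infected with β-gal-expressing T. cruzi Tulahuen C4 | Amount: 5,000 cells/well | Medium: DMEM, 2% fetal bovine serum | Signal: GalScreen β-gal luminescence, detergent lysis, 60 min | Timing: 3 h attach, ≥90 h co-culture | Also added: Tulahuen C4 trypomastigotes, 5000/well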
aSyn 5UTR inh: MLPCN primary screen, SNCA 5' untranslated region; inhibition, % (tested at 7.5 µM); 300,000 tested, 0.82% active; alpha-synuclein 5'UTR reporter, inhibitor activity; AID 1813; in the data active = inhibition above about 60%;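 also: H4 neuroglioblastoma cells stably carrying SNCA 5'UTR luciferase fusion; 0% = DMSO wells and 100% = positive control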
SKKanGAS inh: inhibitors of SKKanGAS S. pyogenes growth in kanamycin (SK-promoter or general growth effect). inhibition, % at 7.5 µM. 300,000 tested, 1.3% active. BacTiter-Glo, 6 h;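 active = mean replicate score, as percent of positive control median, at least 50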;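 also: strain carries kanamycin resistance gene driven by streptokinase promoter and grows in 40 µg/ml kanamycin; loss of luminescence reflects streptokinase promoter inhibition or plain growth inhibition; 0% = median of DMSO wells and 100% = positive control at its reference dose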
Mdm2-MdmX conf: human Mdm2/MdmX binding inhibition, confirmed | 10,000 tested, 55% active | AID 489028 | inhibition, % at 8 µM | luminescent assay | shares compounds with Mdm2 MdmX PPI; in the data active = inhibition above about 40%
FLuc counter: counter-screen for Mdm2/MdmX inhibitors: full-length luciferase | shares compounds with Mdm2 MdmX PPI | SaOS-2 full-length luciferase counterscreen, luminescence | inhibition, % at 8 µM | 6,200 tested, 77% active | AID 504607;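 active = mean inhibition at 8 µM reaching about 37%, which flags the compound as non-specific, limit read from the data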;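 also: p53-null SaOS-2 cells with luciferase driven by a doxycycline-inducible promoter; compound on cells about two nights before reading with doxycycline added after day one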
* marks the source's active call; other numbers are inactive results; / = not tested or not shown; ! = a repeat was not active.

SMILES | Mdm2 MdmX PPI | CSC inhib | T cruzi repl | aSyn 5UTR inh | SKKanGAS inh | Mdm2-MdmX conf | FLuc counter
Cc1csc(NC(=O)CSc2nc(C(C)C)nc3ccccc23)n1 | 28.9 | 8.5 | 8.3 | -25.2 | -1.5 | / | /
COc1ccc(C2=Nn3c(nnc3-c3ccccc3OC)SC2)cc1OCC1CC1 | 73.6* | / | / | / | / | 65.6* | 85.7*
COc1cccc(C(=O)/C=C/c2ccc(OCC#N)c(OC)c2)c1 | 96.4* | 0.3 | -20.5 | -121.2 | -0.3 | 42.6* | 42.5*
FC(F)(F)c1nc(-c2ccncc2)ncc1-c1nnnn1-c1ccccc1 | -2.5 | -1.9 | -0.2 | 6.4 | 0.2 | / | /
O=[N+]([O-])c1ccc(-[n+]2ccc3ccccc3c2)c([N+](=O)[O-])c1 | 100.3* | 121.1* | 70.6* | -105.1 | 6.0 | 55.5* | 4.9
O=C(N/N=C\c1c(O)ccc2ccccc12)c1ccc(S(=O)(=O)N2CCCCC2)cc1 | 83.4* | 100.2* | 57.7* | 114.4* | 37.5 | 86.4* | 54.6*
O=C(NCc1ccco1)C1(S(=O)(=O)c2ccccc2)CC=CC1 | -20.0 | -13.4 | -27.3 | 9.2 | -3.8 | / | /
CCOc1ccc(-n2c(SCc3ccc([N+](=O)[O-])cc3)nnc2-c2ccc(OC)cc2)cc1 | 1.4 | / | 49.7 | 31.2 | 10.1 | / | /
CCN(CC)c1ccc(-c2nn3c(-c4n[nH]c5c4CCC5)nnc3s2)cc1 | 50.8* | 56.3 | 40.4 | 72.3* | 85.4* | 59.0* | 102.1*
CCCCC(=O)NS(=O)(=O)c1ccc(N=NN2CCOCC2)cc1 | 16.9 | -2.7 | -7.5 | 5.9 | 19.5 | / | /
CCN(CC)c1ccc(/C=C2\NC(=O)NC2=O)cc1 | 62.6* | 45.7 | -25.5 | 5.4 | -7.2 | 47.6* | 57.9*
Cc1ccc(S(=O)(=O)Nc2ccc3c4c(cccc24)CC3)c(C)c1 | 70.7* | 51.5 | 13.9 | 10.2 | 44.3 | 60.4* | 53.4*
Cc1cc(C)cc(NC(=O)[C@H](Cc2c[nH]c3ccccc23)NC(=O)[C@@H]2Cc3ccccc3CN2)c1 | 59.9* | 4.3 | 17.6 | -4.1 | 4.7 | 15.3 | /
C/C=C/COC(=O)c1[nH]c2c(c1C)C(=O)CC(c1ccco1)C2 (stereo not given) | 64.9* | 63.0 | 16.1 | 67.4* | 9.2 | 56.0* | 73.0*
Cc1ccc(NC(=O)C2=CC(c3cccs3)=NS(=O)(=O)N2C)cc1 | 52.5* | / | 6.2 | 3.5 | 0.3 | 12.2 | /
Oc1ccc(Nc2nnc(-c3ccc(O)cc3)c3ccccc23)cc1 | 27.1 | 11.5 | 0.7 | 25.4 | 7.2 | / | /
CC(=O)NC(CC(=O)NC(C)c1ccc(Cl)cc1Cl)c1ccccc1 (stereo not given) | 12.2 | 2.9 | 3.1 | 14.9 | -5.0 | / | /
Cc1ccc(C)c(C(=O)CN2C(=O)c3ccccc3C2=O)c1 | -1.5 | -10.6 | -4.7 | 4.5 | 14.9 | / | /
Cc1nn(-c2ccccc2)c(N2CCCC2)c1/C=N/NC(=O)c1cc(-c2cccs2)nc2ccccc12 | 31.1 | 9.2 | 17.6 | 18.0 | 21.9 | / | /
Cn1ncc2c(Nc3cccc(Cl)c3)nc(Nc3cccc(Cl)c3)nc21 | 50.0* | 115.4* | 47.4 | -0.9 | 100.0* | 20.0 | /
CCc1cc(SC#N)cc(C)c1NC(=O)CCl | 80.8* | 56.4 | 14.8 | -22.7 | -5.5 | 41.0* | 55.4*
Cc1ccc(NC(=O)CSC2=C(C#N)C(c3ccco3)C3=C(CC(C)(C)CC3=O)N2)cc1 (stereo not given) | 51.0* | / | 7.4 | 21.8 | 3.3 | 19.6 | /
O=C(N/N=C/c1ccc(O)cc1)c1cccc(C(F)(F)F)c1 | -14.5 | -10.5 | -18.3 | 7.5 | -11.7 | / | /
CCCCCc1cc(=O)oc2c(C(CCN3CCCCC3)c3cc(OC)c(OC)c(OC)c3)c(OC)cc(OC)c12 (stereo not given) | 97.8* | 78.8* | 32.8 | 29.2 | 6.5 | 46.5* | 26.6
O=c1c(O[C@@H]2O[C@H](CO)[C@@H](O)[C@H](O)[C@H]2O)c(-c2ccc(O)c(O)c2)oc2cc(O)cc(O)c12 | 51.5* | / | 7.5 | 7.2 | -6.2 | 14.8 | /
SMILES | Mdm2 MdmX PPI | CSC inhib | T cruzi repl | aSyn 5UTR inh | SKKanGAS inh | Mdm2-MdmX conf | FLuc counter
CNc1nc(-c2ccc3c(c2)CCN3C(=O)CC(C)(C)C)c(C)s1 | -16.2 | 46.1 | 5.2 | -117.8 | 9.1 | / | /
CC(C)Cn1c(SCC(=O)N(C)c2c(N)n(Cc3ccccc3)c(=O)[nH]c2=O)nc2ccccc21 | 14.6 | -12.1 | -11.7 | 7.5 | -5.2 | / | /
O=c1c2c(c(-c3ccccc3)nn1Cc1ccccc1)CCCC2 | 18.2 | -1.0 | 6.8 | 1.1 | 7.0 | / | /
CC[C@H](C)C(=O)O[C@H]1C[C@@H](C)C=C2C=C[C@H](C)[C@H](CC[C@@H]3C[C@@H](O)CC(=O)O3)[C@H]21 | 52.7*! | 24.3 | -11.8 | 4.7 | 0.2 | 32.6 | /
N#CCC(=O)Nc1ccc(C(=O)OCC(=O)c2ccc3c(c2)NC(=O)CO3)cc1 | 18.1 | 26.7 | / | / | / | / | /
Cc1ccc(NC(=O)c2ccccc2OCc2ccc([N+](=O)[O-])cc2)nc1 | 75.8* | 15.5 | 12.4 | 12.2 | 15.5 | 59.7* | 92.2*
Cc1cc2c(=O)n(Cc3ccco3)c(SCC(=O)NCc3ccco3)nc2s1 | 16.0 | 3.7 | 7.4 | -0.8 | 1.6 | / | /
CC(C)NC(=S)N=Nc1c(O)[nH]c2ccc(C(C)C)cc12 | 54.9* | 32.6 | 59.3* | 43.4 | 9.1 | 35.5 | 51.4*
Cc1ccc(C(=O)Oc2coc(CSc3nnc(NC(=O)C4CC4)s3)cc2=O)cc1 | 15.0 | 31.9 | -14.4 | 3.5 | -15.4 | / | /
O=c1oc2cc(OCc3c(F)cccc3Cl)ccc2cc1-c1ccccn1 | -15.6 | 6.6 | 7.7 | -107.4 | 18.3 | / | /
COc1ccc(-c2sc3cc(OC)c(OC)cc3c2-c2ccc(O)cc2)cc1 | 53.5* | 136.7* | / | / | / | 32.5 | /
O=S(=O)(c1ccc(NC(=S)Nc2ccccc2)cc1)N1CCOCC1 | 5.1 | -1.1 | -30.6 | -17.1 | 7.5 | / | /
Cn1ncc2c(O/N=C(\N)c3ccc(C(C)(C)C)cc3)ncnc21 | 99.3* | 108.0* | 64.1* | 104.1* | 0.5 | 100.1* | 52.1*
CCCN(C(=O)c1cn(C)c(=O)c2ccccc12)c1ccccc1C | 22.3 | -11.9 | 6.5 | 8.7 | -1.1 | / | /
O=C(/C=C/Sc1ccccc1)c1ccccc1 | 52.4* | 49.1 | 23.7 | -17.8 | 10.1 | -14.8 | /
